The subject of data set [1] is stable p110α KD and control (CONSH) cell lines (RH30, RMS-1, RD, RMS-YM). The experiment in a line: MTS growth inhibition in paired CONSH and stable p110α KD lines. Format: cell-based, human. Particulars: MTS growth inhibition curves, 72hr exposure. The method in brief:
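Lines were transduced with lentiviral PIK3CA or control shRNA at MOI 10 with polybrene (4μg/ml). Puromycin selection (2.5μg/ml) ran from day 2, and stable lines were derived over about 4 weeks. Cells were grown in DMEM with 10% FBS at 37°C, 5% CO2. MTS growth inhibition curves were run after 72hr continuous exposure to the test compound, diluted from 10mM stock.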

Another data set has as its system mTor. Particulars: cited from earlier work.
The test system of data set [2] is pAKT (Ser473) in RD xenograft tumors. Briefly: Tumor PD biomarker, MSD immunoassay. Format: in vivo, mice. Particulars: RD xenografts, end of therapeutic study. The method in brief: (§1)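 Female 6-8-week athymic nude (Ncr) mice bore subcutaneous flank RD xenografts (5 × 10⁶ cells in 25% matrigel). Once tumors reached ≈5 mm (n=6/group), mice received daily oral dosing for 19-22 days, alone or combined, with vehicle controls: MEK inhibitor 10mg/kg (10% DMSO water), TORC1/2 inhibitor 10 or 20mg/kg (acidified water), PI3K/mTOR inhibitor 25mg/kg (10% NMP/90% PEG300). Tumors were excised and snap-frozen at termination. MSD electrochemiluminescence gave phospho/total ratios in 10μg lysate.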

The subject of another data set is PI3K/mTORC1/2. Particulars: cited from earlier work.
Data set [3] can be described thus: Plasma and tumor pharmacokinetics. Format: in vivo, mice. Particulars: for plasma concentrations when administered alone: AZD8055 compared with NVP-BEZ235; for plasma level 16hrs following treatment: 10mg/kg p.o., mice bearing RD xenografts. The method in brief: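 Female 6-8 week athymic nude (Ncr) mice carried subcutaneous RD xenografts (5 × 10⁶ cells, 25% matrigel). Oral dosing at 0.1mL/10g: MEK inhibitor 10mg/kg in 10% DMSO water; TORC1/2 inhibitor 10 or 20mg/kg in acidified water; PI3K/mTOR inhibitor 25mg/kg in 10% NMP/90% PEG300. Given alone or combined. Plasma and tumors were sampled at various times (n=3), or 3hrs after the final daily dose (19-22 days). Analysed by LC-MS/MS with MRM.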

The subject of data set [4] is pS6 in RD xenograft tumors. Briefly: Tumor PD biomarker, MSD immunoassay. Format: in vivo, mice. Particulars: RD xenografts, end of therapeutic study. The method in brief:
as §1

The test system of another data set is pERK1/2 in RD cells. Briefly: Western immunoblot biomarker time course in RD cells. Format: cell-based, human. Particulars: 0.5× and 1.0× GI50 concentrations, 48hr time course. A digest of the protocol:
(§2)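 RD cells (DMEM, 10% FBS, 37°C) were treated with single agents or the combination at 0.5× and 1.0× GI₅₀ concentrations and sampled at time points up to 48h. Lysates (10μg) were run on Bis-Tris/Tris-Acetate gels and transferred to PVDF. Primary antibody 1:1,000 overnight at 4°C; HRP secondary 1:10,000 for 2h at room temperature; ECL Plus detection. PhosphorImager quantitation; treated/control levels expressed as % of time 0.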
Background: Immunoblotting shows a protein as a band on a membrane.

A further data set relates to pS6 in RD cells. The description is as above. Particulars: 0.5× and 1.0× GI50 concentrations, 48hr time course. Format: cell-based, human. A digest of the protocol: as §2
A further data set relates to RD cells. Briefly: GI50. Format: cell-based, human. Particulars: RD cells with NRAS mutation. The method in brief:
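RD cells in DMEM with 10% FBS at 37°C, 5% CO2. Compounds prepared as 10mM stocks, then diluted in medium. MTS read-out after 72hr continuous exposure; GI₅₀ = concentration giving 50% inhibition of proliferation. Isobologram: GI₅₀ of each single agent, plus GI₅₀ of one agent at several fixed sub-GI₅₀ concentrations of the other. These are plotted on the axes, with a diagonal line as theoretical additivity.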

Data set [5] relates to pERK in RD xenograft tumors. The experiment in a line: Tumor PD biomarker, MSD immunoassay. Particulars: RD xenografts, end of therapeutic study. Format: in vivo, mice. The method in brief:
as §1

The test system of the next data set is MEK1/2. Particulars: read-out: IC50 concentration for MEK1/2; cited from earlier work.
In another data set the test system is pSer473AKT in RD cells. The experiment in a line: Western immunoblot biomarker time course in RD cells. Format: cell-based, human. Particulars: 0.5× and 1.0× GI50 concentrations, 48hr time course. A digest of the protocol:
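RD cells (DMEM, 10% FBS, 37°C, 5% CO2) treated with test compounds singly or combined; protein extracted at time points over 48 hr. Lysates BCA-quantified, 10 μg on Bis-Tris or Tris-Acetate gels, PVDF transfer, primary 1:1,000 overnight 4°C, HRP secondary 1:10,000 2 h RT, ECL Plus, phosphorimager quantitation. Control and treated loaded side by side; treated/control phospho-levels given as % of time 0.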

The test system of a further data set is p110α. Briefly: PI3K isoform inhibition profile, p110α versus other isoforms. Format: biochemical. Particulars: Suppl Fig S4A.
The next data set has as its system p110β. Briefly: PI3K isoform inhibition profile, p110β versus p110α. Format: biochemical. Particulars: Suppl Fig S4A.
Where [6] appears, read: 10mg/kg p.o. each, versus alone.

Take `Cn1c(=O)n(-c2ccc(C(C)(C)C#N)cc2)c2c3cc(-c4cnc5ccccc5c4)ccc3ncc21` [NVP-BEZ235]: in data set [1], the “sensitivity of stable p110α KD lines compared with CONSH counterparts” value (shortened to “sensitivity … compared with CONSH counterparts”) was “more sensitive to mTOR inhibition than their CONSH counterparts”. For the same compound, the “concentrations at which it predominantly inhibits mTOR” value in the data set with mTor is “less than 100 nM”. Also, the “change of tumor AKT phosphorylation” value in data set [2] was “equally efficient in reducing AKT and S6 phosphorylation”. Besides, in the data set with PI3K/mTORC1/2, the “concentrations at which it is a dual PI3K/mTORC1/2 inhibitor” value is “above 500 nM”. Besides, in data set [3] (3hrs following the final dose), the “plasma concentration range in combination with AZD6244 versus alone” value is recorded as “increased” and the “plasma concentrations when administered alone” value is listed as “in the same range”. In data set [4], the “change of tumor S6 phosphorylation” value is “equally efficient in reducing AKT and S6 phosphorylation”.

For `FC(F)c1nc2ccccc2n1-c1nc(N2CCOCC2)nc(N2CCOCC2)n1` [ZSTK474], the “sensitivity … compared with CONSH counterparts” value in data set [1] was “increased sensitivity”. Besides, in the data set with mTor (read-out: IC50 against mTor), the IC50 was 377 nM.

As for `COc1ccc(-c2ccc3c(N4CCOC[C@@H]4C)nc(N4CCOC[C@@H]4C)nc3n2)cc1CO` [AZD8055], in data set [1], the “sensitivity … compared with CONSH counterparts” value is given as “more sensitive to mTOR inhibition than their CONSH counterparts”. The “change of tumor AKT phosphorylation” value in data set [2] is “equally efficient in reducing AKT and S6 phosphorylation”. For the same compound, the pERK levels result with pERK1/2 in RD cells is on record as “increased pERK levels”. In the data set with pS6 in RD cells, the “pS6 levels / inhibition of S6 phosphorylation” value is on record as “concentration dependent”. In addition, the “single-agent sensitivity of RD cells” value with RD cells is reported as “relatively resistant”. Moreover, in data set [3] (setting [6]), the “plasma and tumor levels in combination with AZD6244” value is “higher”. The “plasma level 16hrs following treatment” value in [3] is on record as “close to, or below, the limit of detection”. Besides, in data set [3] (3hrs following the final dose), the “plasma concentration range in combination with AZD6244 versus alone” value is “increased” and the “plasma concentrations when administered alone” value is “in the same range”. The “change of tumor S6 phosphorylation” value in data set [4] was “equally efficient in reducing AKT and S6 phosphorylation”. Further, in [5], the “change of tumor pERK levels” value was “increased pERK levels to a greater extent than NVP-BEZ235”.

As for `Cn1cnc2c(F)c(Nc3ccc(Br)cc3Cl)c(C(=O)NOCCO)cc21` [AZD6244], the “sensitivity … compared with CONSH counterparts” value in data set [1] is “only the RMS-1 KD line (lacking both p110α and p110δ) exhibited significantly enhanced sensitivity”. Moreover, in the data set on pERK1/2 in RD cells, the pERK levels result was “ablated pERK levels at all time points and both concentrations”. In the data set with MEK1/2, the IC50 is 14 nM. In the data set on RD cells, the “single-agent sensitivity of RD cells” value is “relatively resistant”. Also, in data set [3] (setting [6]), the “elimination phase in combination with AZD8055” value is on record as “extended” and the “peak plasma concentrations in combination with AZD8055” value is “reduced”. In addition, the “plasma level 16hrs following treatment” value in data set [3] is “close to, or below, the limit of detection”. The “plasma AZD6244 concentrations in combination with NVP-BEZ235” value in data set [3] (3hrs following the final dose) is listed as “reduced plasma concentrations of AZD6244 to a similar extent as AZD8055”. In addition, the pSer473AKT levels result in the data set with pSer473AKT in RD cells is “increased p^Ser473AKT levels”.

On to `Nc1cc(C(F)(F)F)c(-c2cc(N3CCOCC3)nc(N3CCOCC3)n2)cn1` [BMK120], for which the “sensitivity … compared with CONSH counterparts” value in data set [1] was “No differences in sensitivity”. Besides, in the data set with p110α, the “selectivity for p110α versus the other isoforms” value was “modestly selective for p110α versus the other isoforms”.

Regarding `Cc1cc(C(C)Nc2ccccc2)c2nc(N3CCOCC3)cc(=O)n2c1` (stereo not drawn) [TGX221], the “sensitivity … compared with CONSH counterparts” value in data set [1] was “only the RMS-1 stable KD cell line, with minimal p110α and δ expression, showed increased sensitivity”. In addition, the “selectivity for p110β versus p110α” value with p110β was 78 fold.

The record behind these values is article PMC3818134 (Clinical cancer research : an official journal of the …, 2013).
